Measurements pooled from the literature.
Protocols differ between the studies behind these lines.
Organism: Pseudomonas aeruginosa
Effect on: microbial growth

SMILES | test | system | conditions | MIC
CC1(C)SC2C(NC(=O)C(NC(=O)C3=C(O)C(Cc4ccc(O)cc4)NC3=O)c3ccccc3)C(=O)N2C1C(=O)O (stereo not shown) |  |  |  | 25 mg/L
O=c1cc(-c2ccc(O)cc2)oc2cc(O)cc(O)c12 | broth dilution | PAO1 |  | 128 mg/L
CCn1cc(C(=O)O)c(=O)c2cc(F)c(N3CCNCC3)cc21 | broth dilution | ATCC10145 | 18 h | > 5 mg/L
NC1CCCCc2c1[nH]c1ccc(Br)cc21 (stereo not shown) | broth dilution | PAO1 | 18 h | 128 mg/L
O=C(CCCCCCCC[P+](c1ccccc1)(c1ccccc1)c1ccccc1)Nc1cc(O)c(O)c(O)c1.[Br-] | broth dilution | ATCC27853 | 18 h | > 32 mg/L
C[C@H]1[C@H](NC(=O)/C(=N\OC(C)(C)C(=O)O)c2csc(N)n2)C(=O)N1S(=O)(=O)O | agar dilution | PAO1 |  | 4 mg/L
Clc1ccc(NCc2ccc(Oc3ccccn3)cc2)cc1 |  |  |  | > 25 mg/L
CN(C)c1cc(CNCC(C)(C)C)c(O)c2c1C[C@H]1C[C@H]3[C@H](N(C)C)C(O)=C(C(N)=O)C(=O)[C@@]3(O)C(O)=C1C2=O | broth dilution | ATCC27853 |  | > 32 mg/L
O=C(Nc1ccc(F)c(Cl)c1)c1cc(Cl)ccc1O | broth dilution | ATCC27853 |  | > 64 mg/L
CC(C)Oc1c(NC(=O)c2ccc(NC(=O)[C@H](CC(N)=O)NC(=O)c3ccc(NC(=O)C(C)Sc4ccc(C#N)cc4)cc3)cc2)ccc(C(=O)Nc2ccc(C(=O)O)cc2)c1O (stereo partly shown) |  | PA14 |  | > 64 mg/L
Cc1ccc(C)n1-c1ccc(-c2nnc(-c3ccccc3Cl)[nH]2)cc1 | broth dilution | ATCC10145 | 18 h | 250 mg/L
CC1=NN(CNc2ccccc2[N+](=O)[O-])C(=O)C1=NNn1c(-c2ccccc2)nc2ccccc2c1=O | broth dilution |  | 24 h | 50.4 µM
CC(C)Oc1c(NC(=O)c2ccc(NC(=O)[C@H](CC(N)=O)NC(=O)c3ccc(NC(=O)c4ccc(C#N)cc4)cc3)cc2)ccc(C(=O)Nc2ccncc2)c1O |  | PA14 |  | > 64 mg/L
Cc1ccc2nc(-c3ccc(Cl)cc3)n(Cc3ccccc3)c2c1 | broth dilution | ATCC27853 |  | 64 mg/L
O=C(Nc1ccc(S(=O)(=O)c2nccs2)cc1)c1cc(N=Nc2nccs2)ccc1O | broth dilution |  |  | 100 mg/L
CN(C)[C@@H]1C(O)=C(C(N)=O)C(=O)[C@@]2(O)C(O)=C3C(=O)c4c(O)c(-c5ccccc5)nc(Cl)c4C[C@H]3C[C@@H]12.Cl | broth dilution | ATCC27853 |  | > 32 mg/L
CC(C)Oc1c(NC(=O)c2ccc(NC(=O)[C@H](CC(N)=O)NC(=O)c3ccc(NC(=O)c4ccc(NC(N)=O)cc4)cc3)cc2)ccc(C(=O)Nc2ccc(C(=O)O)cc2)c1O |  | PA14 |  | > 64 mg/L
COc1c(C)c(OC(=O)c2ccc(C)cc2)c(C)c(O)c1C(=O)/C=C/c1ccccc1 | broth dilution | ATCC27853 |  | 5000 mg/L
CCCCCCC#Cc1cncc(-c2nnc(SCc3ccc([N+](=O)[O-])cc3)n2C)c1 |  |  |  | ≥ 20 mg/L
CCCCCCCC(=O)Oc1c(C)c(O)c(C(=O)/C=C/c2ccccc2)c(OC)c1C | broth dilution | ATCC27853 |  | 5000 mg/L
O=C(CCCCCCCCCC[P+](c1ccccc1)(c1ccccc1)c1ccccc1)Nc1ccc(O)c(O)c1.[Br-] | broth dilution | ATCC27853 | 18 h | > 32 mg/L
CCCCCCC/C=C/C(=O)N1C(=O)/C(=C(\O)c2ccc(OCOCCOC)cc2)C(=O)C1CC(C)C (stereo not shown) |  | PA01 |  | > 200 mg/L
CN(C)[C@@H]1C(O)=C(C(N)=O)C(=O)[C@@]2(O)C(O)=C3C(=O)c4c(cc5ccccc5c4O)C[C@H]3C[C@@H]12 | broth dilution | ATCC27853 |  | 32 mg/L
C/C(=C\c1ccc(C#N)cc1)C(=O)Nc1ccc(C(=O)N[C@@H](CC(N)=O)C(=O)Nc2ccc(C(=O)Nc3ccc(C(=O)Nc4ccc(C(=O)O)cc4)c(O)c3OCC(C)C)cc2)cc1 |  | PA14 |  | > 64 mg/L
Cc1cc(=O)[nH]n1C(=O)c1ccc(-n2c(C)ccc2C)cc1 | broth dilution | ATCC10145 | 18 h | 250 mg/L

SMILES | test | system | conditions | MIC
CCCCC(=O)N1C(=O)/C(=C(/C)O)C(=O)C1CC(C)C (stereo not shown) |  | PA01 |  | > 200 mg/L
COc1ncc(O)c2c1C[C@H]1C[C@H]3[C@H](N(C)C)C(O)=C(C(N)=O)C(=O)[C@@]3(O)C(O)=C1C2=O.Cl.Cl | broth dilution | ATCC27853 |  | > 32 mg/L
CN(C)[C@@H]1C(O)=C(C(N)=O)C(=O)[C@@]2(O)C(O)=C3C(=O)c4c(cc5ccc(CN6CC(F)(F)C6)cc5c4O)C[C@H]3C[C@@H]12 | broth dilution | ATCC27853 |  | 32 mg/L
COc1c(C)c(OC)c2c(c1C)OC(c1ccccc1)CC2=O (stereo not shown) | broth dilution | ATCC27853 |  | 5000 mg/L
CCCCCCC/C=C/C(=O)N1C(=O)/C(=C(\O)C2CCNCC2)C(=O)C1CC(C)C (stereo not shown) |  | PA01 |  | 25 mg/L
COc1cc(Cc2cnc(N)nc2N)cc(OC)c1OC | broth dilution |  | 24 h | 8 mg/L
CC1(C)S[C@@H]2[C@H](NC(=O)C(C(=O)O)c3ccccc3)C(=O)N2[C@H]1C(=O)O (stereo partly shown) | broth dilution |  |  | > 200 µM
O=C1NN=C(N=Cc2ccc(O)c(O)c2)C1=NNn1c(-c2ccccc2)nc2ccccc2c1=O | broth dilution |  | 24 h | 53.5 µM
CC(C)Oc1c(NC(=O)c2ccc(NC(=O)[C@H](CC(N)=O)NC(=O)c3ccc(NC(=O)c4ccccc4[N+](=O)[O-])cc3)cc2)ccc(C(=O)Nc2ccc(C(=O)O)cc2)c1O |  | PA14 |  | > 64 mg/L
O=C1NN=C(N=Cc2ccc(O)cc2O)C1=NNn1c(-c2ccccc2)nc2ccccc2c1=O | broth dilution |  | 24 h | 53.5 µM
CC(C)Oc1c(NC(=O)c2ccc(NC(=O)[C@H](CC(N)=O)NC(=O)c3ccc(NC(=O)c4ccc5c(c4)COC5=O)cc3)cc2)ccc(C(=O)Nc2ccc(C(=O)O)cc2)c1O |  | PA14 |  | > 64 mg/L
Cc1ccc(NCc2ccc(Oc3ccccn3)cc2)cc1 |  |  |  | > 50 mg/L
CN(C)c1nc(NC(=O)CNC(C)(C)C)c(O)c2c1C[C@H]1C[C@H]3[C@H](N(C)C)C(O)=C(C(N)=O)C(=O)[C@@]3(O)C(O)=C1C2=O.Cl | broth dilution | ATCC27853 |  | > 32 mg/L
N=C(N)NN=Cc1ccc(OC/C=C\COc2ccc(C=NNC(=N)N)cc2)cc1 |  | PA14 | 16 h | ≤ 51 mg/L
Brc1ccc(NCc2ccc(Oc3ccccn3)cc2)cc1 |  |  |  | > 25 mg/L
Cc1cccc2nc(-c3ccc([N+](=O)[O-])o3)[nH]c12 | broth dilution | ATCC27853 |  | > 64 mg/L
CN(C)[C@@H]1C(O)=C(C(N)=O)C(=O)[C@@]2(O)C(O)=C3C(=O)c4c(cc5ccc(-c6cccnc6)cc5c4O)C[C@H]3C[C@@H]12 | broth dilution | ATCC27853 |  | 32 mg/L
CC(C)Oc1c(NC(=O)c2ccc(NC(=O)[C@H](CC(N)=O)NC(=O)c3ccc(NC(=O)c4cccc([N+](=O)[O-])c4)cc3)cc2)ccc(C(=O)Nc2ccc(C(=O)O)cc2)c1O |  | PA14 |  | > 64 mg/L
CC(C)(C)OCC1NC(=O)C(C(=O)NC(C(=O)NC2C(=O)N3C2SC(C)(C)C3C(=O)O)c2ccccc2)=C1O (stereo not shown) |  |  |  | 12.5 mg/L
O=C(CCc1cc(O)c(O)c(O)c1)NCCCCCCCC[P+](c1ccccc1)(c1ccccc1)c1ccccc1.[Br-] | broth dilution | ATCC27853 | 18 h | > 32 mg/L
CC(C)Nc1nc(Cl)c2c(c1O)C(=O)C1=C(O)[C@]3(O)C(=O)C(C(N)=O)=C(O)[C@@H](N(C)C)[C@@H]3C[C@@H]1C2.Cl.Cl.Cl | broth dilution | ATCC27853 |  | > 32 mg/L
CC(C)Oc1c(NC(=O)c2ccc(NC(=O)[C@H](CC(N)=O)NC(=O)c3ccc(NC(=O)c4ccc(C#N)cc4)cc3)cc2)ccc(C(=O)Nc2cccc(C(=O)O)c2)c1O |  | PA14 |  | > 64 mg/L
[H]/N=C(/N)N[C@H]1[C@H](O)[C@@H](O)[C@H](O[C@@H]2O[C@@H](C)[C@](O)(C=O)[C@H]2O[C@@H]2O[C@@H](CO)[C@H](O)[C@@H](O)[C@@H]2NC)[C@@H](N/C(N)=N\[H])[C@@H]1O | broth dilution | PAO1 |  | 64 mg/L
Cc1ccc2nc(-c3ccc([N+](=O)[O-])cc3)n(Cc3ccc(Cl)cc3)c2c1 | broth dilution | ATCC27853 |  | 256 mg/L
